# From PubChem BioAssay
# A selection: hits, their analogues and other compounds. The true share with any hit is near 4.3%.
# CHO parental Ca – counter-screen: ATP calcium response change in parental CHO cells; 330,000 compounds, 0.63% hits; parental CHO-K1, ATP-induced calcium, Fluo-8 fluorescence; inhibition, % at 5.6 µM;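 active = inhibition above that plate's mean sample inhibition plus 3 SD, cut at about 26% in these data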;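 also: 0% = ATP-challenged DMSO wells and 100% = DMSO wells without ATP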
#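 Material: Parental CHO cells | Reagent: ATP | Compound dosing: Single nominal dose of 5.6 µM per compound | Detection: Intracellular calcium via Fluo-8 no-wash fluorescent dye | Read-out: % inhibition of ATP-induced calcium mobilization | Benchmarks: Low control ATP plus DMSO, high control DMSO only | Replicates: Singlicate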
# OX1R antag-1 – human HCRTR1 antagonism | CHO/OX1R cells, Fluo-8 calcium fluorescence, orexin A | inhibition, % at 5 µM | 330,000 compounds, 0.43% hits;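 active = inhibition above its plate's threshold, mean inhibition of all tested compounds on the plate plus 3 SD, cut at about 37% in these data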;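 also: 0% = orexin A challenge wells and 100% = SB-334867-A antagonist wells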
# OX1R antag-2 – OX1R (human) antagonism. O43613. OX1R-expressing cells, FRET antagonist read-out. inhibition, % at 6.6 µM. 330,000 compounds, 1.8% hits; in the data active = inhibition mostly above about 38%, no sharp cut-off; inactive = mostly below about 40%;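 also: 0% = agonist challenge alone and 100% = reference antagonist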
# TAAR1 antagonist – antagonists of human TAAR1. Q96RJ0. CHO RD-HGA16 TAAR1, Fluo-8 calcium fluorescence, antagonist. inhibition, % at 3 µM. 360,000 compounds, 1.5% hits. AID 624466;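 active = inhibition above a per-plate cutoff, the mean inhibition of test compounds on that plate plus 3 SD, cut at about 49% in these data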;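 also: 0% = DMSO plus EC80 beta-PEA response and 100% = DMSO alone without agonist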
# Target sequence (Q96RJ0 whole entry, looked up): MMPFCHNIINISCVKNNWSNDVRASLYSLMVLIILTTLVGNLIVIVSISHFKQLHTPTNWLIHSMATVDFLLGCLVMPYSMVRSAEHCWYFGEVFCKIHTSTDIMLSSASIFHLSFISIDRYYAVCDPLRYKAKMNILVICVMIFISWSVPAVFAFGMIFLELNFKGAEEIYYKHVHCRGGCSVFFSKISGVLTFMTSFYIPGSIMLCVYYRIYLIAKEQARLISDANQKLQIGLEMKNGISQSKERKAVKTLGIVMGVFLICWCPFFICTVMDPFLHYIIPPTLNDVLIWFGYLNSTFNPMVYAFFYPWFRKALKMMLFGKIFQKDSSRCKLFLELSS
#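 test system = CHO RD-HGA16 cells bearing hTAAR1 | replication = singlicate | controls = DMSO-only wells and EC80 β-PEA-stimulated wells | reagent = EC80 β-phenethylamine stimulus | read-out basis = percent inhibition of PEA-evoked calcium signal, max/basal emission ratio | schedule = seeding 17-24 h prior, 75-min 37 °C, 30-min RT dye loading | signal = kinetic Fluo-8 calcium fluorescence measurement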
# GalR3 antag – antagonists of human GalR3; O60755; HEK293 GalR3-CNG cAMP membrane potential fluorescence; galR3 body fused to GalR1 C-terminus; inhibition, % at 3 µM; 360,000 compounds, 0.44% hits;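 active = inhibition above the screen-wide average plus 3 SD, cut at about 13% in these data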;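 also: forskolin and galanin both at EC90 stimulate the cells; cAMP rise reported by CNG channel membrane potential dye signal; 0% = forskolin plus galanin with DMSO and 100% = forskolin alone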
# Target sequence (O60755 1-299 limits assumed): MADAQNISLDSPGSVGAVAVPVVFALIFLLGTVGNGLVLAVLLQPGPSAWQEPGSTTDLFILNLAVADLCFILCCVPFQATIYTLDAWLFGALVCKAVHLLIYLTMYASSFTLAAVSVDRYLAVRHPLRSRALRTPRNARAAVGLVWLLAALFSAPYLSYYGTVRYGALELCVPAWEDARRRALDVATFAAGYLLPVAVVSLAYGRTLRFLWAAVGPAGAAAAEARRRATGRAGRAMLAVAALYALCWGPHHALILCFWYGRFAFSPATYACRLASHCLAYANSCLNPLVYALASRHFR
# TAAR1 ag – agonists of human TAAR1; activation, % at 3 µM; AID 624467; 360,000 compounds, 0.99% hits; CHO RD-HGA16 TAAR1, Fluo-8 calcium fluorescence; vehicle wells 0%, saturating PEA agonist 100%;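 active = activation above the mean activation of all test compounds in the run plus 3 SD, cut at about 38% in these data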
#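 Assay system – CHO-derived RD-HGA16 cells with stable Gα16 and human TAAR1 · Compound dosing – one-point dosing at 3 µM (nominal) · Incubation – 17-24 h seeding, 75 min 37 °C dye, 30 min RT · Measured by – kinetic Fluo-8 calcium fluorescence · Control set – DMSO vehicle as 0%, PEA at EC100 as 100% · Repeats – single well for each compound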
# TAAR1 ag confirm – confirmation of human TAAR1 agonists. shares compounds with TAAR1 ag. CHO RD-HGA16 TAAR1, Fluo-8 calcium fluorescence; scaled: DMSO 0%, maximal phenethylamine 100%. 2,400 compounds, 82% hits. activation, % at 3 µM;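 active = activation above a cutoff set at the run's mean compound activation plus 3 SD, cut at about 39% in these data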
# Ga16 ag counter – nonselective agonist in parental cells, TAAR1 agonist counter-screen. shares compounds with TAAR1 ag. CHO-Ga16 parental, Fluo-8 calcium fluorescence; normalized to maximal ATP response, DMSO zero. activation, % at 3 µM. 2,400 compounds, 50% hits;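 active = activation above the run cutoff, the mean activation over all tested wells plus 3 SD, cut at about 12% in these data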;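 also: 0% = DMSO wells and 100% = maximal ATP response on the peak over basal ratio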
# TAAR1 desens – counter-screen for human TAAR1 agonists: agonists that desensitize TAAR1. shares compounds with TAAR1 ag. CHO RD-HGA16 hTAAR1, Fluo-8 calcium, beta-PEA response inhibition. inhibition, % at 3 µM. 2,400 compounds, 46% hits. AID 651951;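 active = inhibition above the run cutoff, the mean inhibition of all test compounds plus 3 SD, cut at about 49% in these data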;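 also: beta-PEA stimulus applied at its EC80; loss of beta-PEA calcium signal after compound pretreatment read as receptor desensitization; 0% = DMSO with beta-PEA at EC80 and 100% = DMSO alone without agonist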
# Ga16 nonsel ant – counter-screen for TAAR1 agonists: nonselective Ga16 antagonists; shares compounds with TAAR1 ag; CHO-Ga16 ATP-induced calcium, Fluo-8 fluorescence; inhibition, % at 3 µM; 2,400 compounds, 39% hits; AID 651952;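 active = inhibition above the plate's mean compound inhibition plus 3 SD, computed per plate, cut at about 22% in these data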;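 also: 0% = EC80 ATP with DMSO and 100% = DMSO wells without ATP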
# * = called active by the depositor; . = no result given; ! = a repeat was not active.
SMILES,CHO parental Ca,OX1R antag-1,OX1R antag-2,TAAR1 antagonist,GalR3 antag,TAAR1 ag,TAAR1 ag confirm,Ga16 ag counter,TAAR1 desens,Ga16 nonsel ant
COC(=O)[C@]12CCCCC=C1N(Cc1ccco1)C(=O)[C@H](CC(=O)NCCc1ccccc1OC)C2,.,.,.,9,-3,51*,31,3,26,20
COc1ccc(C)cc1S(=O)(=O)NCC(c1ccco1)N1CCc2ccccc2C1 (configuration not stated),-12,17,41,-15,-4,42*,62*,1,19,10
O=C(Nc1ccccc1N1CCN(C(=O)c2ccc(Cl)cc2)CC1)c1ccc(Br)cc1,-33,-37,9,18,-4,6,.,.,.,.
COc1ccc(CCC(=O)NNC(=O)c2cc(Cl)ccc2OC)cc1,-7,-17,29,-11,-7,12,.,.,.,.
O=[N+]([O-])c1ccc(NC(=S)N2CCc3ccccc3C2)cc1,-11,-19,10,30,-2,60*,81*,11,63*,22*
C#CCNC(=O)C[C@@H]1C[C@@]2(C(=O)OCC)CCCC=C2N(Cc2ccc(Cl)cc2Cl)C1=O,.,.,.,-6,-6,5,.,.,.,.
CCCN1CCCCC(NC(=O)c2ccccc2OC)C1=O (configuration not stated),.,.,.,-3,-7,2,.,.,.,.
COc1ccc(-c2ccc(SCC(=O)c3cccs3)nn2)cc1,-16,-17,50,26,-1,3,.,.,.,.
ClC(Cl)(c1nnnn1-c1ccccc1)c1nnnn1-c1ccccc1,93*,63*,21,38,-11,58*,52*,24*,36,29*
C[C@@H]1COc2cc(N(C)CCO)ccc2S(=O)(=O)N1,.,.,.,-16,-5,2,.,.,.,.
COc1ccc2c(c1)[C@@H](NC(=O)c1ccncc1)[C@@H]1Cc3ccccc3[C@H]21,.,.,.,-9,-6,0,.,.,.,.
Cc1c(O)c2c3c(cccc3c1O)C(=O)N(c1ccccc1)C2=O,16,19,51,15,-10,20,.,.,.,.
CC(C)N1CCN(C(=O)C2CCC(=O)N(CCc3cccc(F)c3)C2)CC1 (configuration not stated),.,.,.,-13,0,0,.,.,.,.
O=C(NCC(c1ccco1)N1CCCC1)c1ccccc1Sc1ccc(C(F)(F)F)cc1[N+](=O)[O-] (configuration not stated),-23,-24,25,-11,-2,2,.,.,.,.
Oc1cccc2ccc(Nc3ccccn3)nc12,-13,-13,3,3,-6,48*,58*,2,-5,-4
CC1CCN(CCCOc2ccc(OCc3ccccc3)cc2)CC1,-5,-17,23,18,-12,59*,41*,24*,21,23*
CC(C)Nc1nc(NC(C)(C)C)nc(Oc2ccc(=O)n(-c3ccccc3)n2)n1,-26,-16,9,-16,-4,70*,76*,54*,-1,1
O=C(CN(Cc1ccccc1Cl)C(=O)CCC(=O)Nc1nccs1)NCC1CCCO1 (configuration not stated),-10,-28,20,6,-6,2,.,.,.,.
O=C(N[C@@H](Cc1cccnc1)C(=O)N1CCC[C@H]1C(=O)NCCc1ccccc1Cl)c1ccc(Cl)cc1Cl,.,.,.,66*,-5,65*,72*,1,89*,-1
O=C(COC(=O)c1ccccc1O)Nc1ccc2ccccc2c1,18,1,15,15,-5,-1,.,.,.,.
CCOC(=O)[C@@H]1[C@H]2COc3ccc(Br)cc3[C@@H]2N2C(=O)N(c3ccc(C)cc3)C(=O)[C@@]12C,-27,-18,11,11,-5,0,.,.,.,.
O=C(CSC1=NS(=O)(=O)c2cc(Cl)ccc2N1)NCCc1ccccc1,1,-13,25,80*,-3,104*,93*,0,86*,7
CCOC(=O)NC(NCCc1ccccc1)(C(F)(F)F)C(F)(F)F,-4,-9,9,87*,-1,87*,98*,15*,87*,-8
Cc1[nH][nH]c(=O)c1N=Nc1ccc(F)cc1,-9,-28,16,4,-11,-2,.,.,.,.
CC1CCN(C(=O)c2ccc3c(c2NCCO)C(=O)c2ccccc2C3=O)CC1,-25,-23,44,21,-1,48*,15,10,30,25*
SMILES,CHO parental Ca,OX1R antag-1,OX1R antag-2,TAAR1 antagonist,GalR3 antag,TAAR1 ag,TAAR1 ag confirm,Ga16 ag counter,TAAR1 desens,Ga16 nonsel ant
O=C(CS(=O)(=O)c1ccccc1)Nc1ncc([N+](=O)[O-])s1,3,-5,27,-5,-9,10,.,.,.,.
CN(CC(=O)Nc1ccc(F)cc1)C(=O)c1ccccc1Sc1ccccc1C#N,.,.,.,18,-2,4,.,.,.,.
COc1ccc(OCC(=O)NNC(=S)NC(=O)C2CCCCC2)cc1,-8,-8,26,28,3,65*,78*,51*,38,36*
COc1ccc(C(=O)NC(=S)NNC(=O)c2ccc(C)cc2)cc1,49*,59*,5,106*,1,170*,157*,124*,105*,70*
COc1ccccc1NC(=O)C(=O)NCC(c1ccco1)N1CCc2ccccc2C1 (configuration not stated),2,-27,27,25,-7,83*,64*,1,8,4
O=C(O)c1ccccc1Nc1ccc2nonc2c1[N+](=O)[O-],.,.,.,-9,-9,0,.,.,.,.
O=C(Nc1ccccc1O)c1cccc(S(=O)(=O)Nc2ccccc2O)c1,-1,9,27,28,2,9,.,.,.,.
CC(=O)Nc1ccc(NC(=O)CSc2ccc(-c3cccs3)nn2)cc1,0,-3,20,21,0,2,.,.,.,.
O=C(Nc1ccc(F)cc1)Nc1ccc(Oc2ncnc3cc(Cl)ccc23)nc1,-13,-12,-2,29,1,56*,75*,1,81*,6
COc1ccc(Nc2nc(N)nc(CN3CCc4ccccc4C3)n2)cc1,-21,-18,5,-8,-2,44*,88*,4,27,2
